Results from ChEMBL document CHEMBL5724801, “EUbOPEN Chemogenomics Library - Multiplex” (2024).
Several values for one entry are separate records, joined by “and”; a condition that tells them apart may be missing. Equal values may be shown once.

Tested on: HEK-293T
Assay: Multiplex assay against HEK293T
Type: toxicity, cell-based
Settings: human
Method in brief: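 On a CQ1 microscope at 37°C and 5% CO2, live cells were imaged after compound addition. They had been stained at seeding with Hoechst33342, BioTracker Green Microtubule Cytoskeleton Dye, MitoTracker Red and Annexin V Alexa Fluor 680. CellPathfinder machine-learning gating assigned cells to Hoechst high-intensity objects or normal cells, normal cells to healthy, pyknosed or fragmented nuclei, and pyknosed cells to mitotic or apoptotic. Tubulin, mitochondrial-mass and membrane-permeability phenotypes are per cents of healthy-nucleus cells.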

[1] = 12 h, 1 µM, compound concentration 1 uM
[2] = 12 h, 10 µM, compound concentration 10 uM
[3] = 24 h, 1 µM, compound concentration 1 uM
[4] = 24 h, 10 µM, compound concentration 10 uM
[5] = 48 h, 1 µM, compound concentration 1 uM
[6] = 48 h, 10 µM, compound concentration 10 uM

O=C(NCCO)c1cccc(-c2cc(Nc3ccc(OC(F)(F)F)cc3)ncn2)c1
Population Apoptotic (%) [1]: 27% and 40% | Population Fragmented Nuclei (%) [1]: 7% and 4% | Population Healthy Nuclei (%) [1]: 78% and 77% | Population Hoechst High Intensity Objects (%) [1]: 8% and 6% | Population Membrane Permeable-Phenotype (%) [1]: 0% | Population Mitochondria Different-Phenotype (%) [1]: 47% and 60% | Population Mitotic Cells (%) [1]: 72% and 59% | Population Normal (%) [1]: 91% and 93% | Population Pyknosed Nuclei (%) [1]: 13% and 17% | Population Tubulin-Different-Phenotype (%) [1]: 23% and 16% | Total Cell Count [1]: 409 and 262 | Population Apoptotic (%) [2]: 55% and 63% | Population Fragmented Nuclei (%) [2]: 6% and 5% | Population Healthy Nuclei (%) [2]: 76% and 73% | Population Hoechst High Intensity Objects (%) [2]: 10% and 12% | Population Membrane Permeable-Phenotype (%) [2]: 0% | Population Mitochondria Different-Phenotype (%) [2]: 69% and 74% | Population Mitotic Cells (%) [2]: 44% and 36% | Population Normal (%) [2]: 89% and 87% | Population Pyknosed Nuclei (%) [2]: 17% and 21% | Population Tubulin-Different-Phenotype (%) [2]: 49% and 26% | Total Cell Count [2]: 374 and 325 | Population Apoptotic (%) [3]: 26% and 41% | Population Fragmented Nuclei (%) [3]: 11% and 7% | Population Healthy Nuclei (%) [3]: 78% and 79% | Population Hoechst High Intensity Objects (%) [3]: 4% and 6% | Population Membrane Permeable-Phenotype (%) [3]: 0% | Population Mitochondria Different-Phenotype (%) [3]: 21% and 38% | Population Mitotic Cells (%) [3]: 73% and 58% | Population Normal (%) [3]: 95% and 93% | Population Pyknosed Nuclei (%) [3]: 10% and 13% | Population Tubulin-Different-Phenotype (%) [3]: 15% and 17% | Total Cell Count [3]: 538 and 331 | Population Apoptotic (%) [4]: 39% and 50% | Population Fragmented Nuclei (%) [4]: 5% and 6% | Population Healthy Nuclei (%) [4]: 80% and 77% | Population Hoechst High Intensity Objects (%) [4]: 7% and 14% | Population Membrane Permeable-Phenotype (%) [4]: 0% | Population Mitochondria Different-Phenotype (%) [4]: 61% and 56% | Population Mitotic Cells (%) [4]: 60% and 50% | Population Normal (%) [4]: 92% and 85% | Population Pyknosed Nuclei (%) [4]: 14% and 15% | Population Tubulin-Different-Phenotype (%) [4]: 38% and 22% | Total Cell Count [4]: 447 and 354 | Population Apoptotic (%) [5]: 17% and 37% | Population Fragmented Nuclei (%) [5]: 12% and 9% | Population Healthy Nuclei (%) [5]: 80% and 79% | Population Hoechst High Intensity Objects (%) [5]: 3% and 5% | Population Membrane Permeable-Phenotype (%) [5]: 2% and 0% | Population Mitochondria Different-Phenotype (%) [5]: 17% and 23% | Population Mitotic Cells (%) [5]: 82% and 62% | Population Normal (%) [5]: 96% and 94% | Population Pyknosed Nuclei (%) [5]: 7% and 10% | Population Tubulin-Different-Phenotype (%) [5]: 13% and 9% | Total Cell Count [5]: 897 and 476 | Population Apoptotic (%) [6]: 41% and 58% | Population Fragmented Nuclei (%) [6]: 10% and 16% | Population Healthy Nuclei (%) [6]: 79% and 72% | Population Hoechst High Intensity Objects (%) [6]: 8% and 17% | Population Membrane Permeable-Phenotype (%) [6]: 1% and 0% | Population Mitochondria Different-Phenotype (%) [6]: 36% | Population Mitotic Cells (%) [6]: 58% and 41% | Population Normal (%) [6]: 91% and 82% | Population Pyknosed Nuclei (%) [6]: 10% and 11% | Population Tubulin-Different-Phenotype (%) [6]: 18% and 13% | Total Cell Count [6]: 595 and 504

CCCOc1ccc2[nH]cc(C3=CCNCC3)c2n1.Cl
Population Apoptotic (%) [1]: 32% and 44% | Population Fragmented Nuclei (%) [1]: 5% and 6% | Population Healthy Nuclei (%) [1]: 81% and 82% | Population Hoechst High Intensity Objects (%) [1]: 5% and 4% | Population Membrane Permeable-Phenotype (%) [1]: 0% | Population Mitochondria Different-Phenotype (%) [1]: 41% and 52% | Population Mitotic Cells (%) [1]: 68% and 55% | Population Normal (%) [1]: 94% and 95% | Population Pyknosed Nuclei (%) [1]: 12% and 10% | Population Tubulin-Different-Phenotype (%) [1]: 39% and 21% | Total Cell Count [1]: 416 and 344 | Population Apoptotic (%) [2]: 43% and 55% | Population Fragmented Nuclei (%) [2]: 5% and 6% | Population Healthy Nuclei (%) [2]: 78% and 82% | Population Hoechst High Intensity Objects (%) [2]: 10% and 4% | Population Membrane Permeable-Phenotype (%) [2]: 0% | Population Mitochondria Different-Phenotype (%) [2]: 58% and 76% | Population Mitotic Cells (%) [2]: 56% and 44% | Population Normal (%) [2]: 89% and 95% | Population Pyknosed Nuclei (%) [2]: 15% and 11% | Population Tubulin-Different-Phenotype (%) [2]: 41% | Total Cell Count [2]: 446 and 387 | Population Apoptotic (%) [3]: 28% and 35% | Population Fragmented Nuclei (%) [3]: 10% and 9% | Population Healthy Nuclei (%) [3]: 76% and 80% | Population Hoechst High Intensity Objects (%) [3]: 3% and 2% | Population Membrane Permeable-Phenotype (%) [3]: 0% and 1% | Population Mitochondria Different-Phenotype (%) [3]: 26% and 29% | Population Mitotic Cells (%) [3]: 71% and 64% | Population Normal (%) [3]: 96% and 97% | Population Pyknosed Nuclei (%) [3]: 12% and 9% | Population Tubulin-Different-Phenotype (%) [3]: 24% and 14% | Total Cell Count [3]: 558 and 425 | Population Apoptotic (%) [4]: 39% and 51% | Population Fragmented Nuclei (%) [4]: 12% and 6% | Population Healthy Nuclei (%) [4]: 74% and 81% | Population Hoechst High Intensity Objects (%) [4]: 7% and 3% | Population Membrane Permeable-Phenotype (%) [4]: 0% | Population Mitochondria Different-Phenotype (%) [4]: 50% and 63% | Population Mitotic Cells (%) [4]: 60% and 48% | Population Normal (%) [4]: 92% and 96% | Population Pyknosed Nuclei (%) [4]: 12% and 11% | Population Tubulin-Different-Phenotype (%) [4]: 38% and 34% | Total Cell Count [4]: 583 and 502 | Population Apoptotic (%) [5]: 17% and 38% | Population Fragmented Nuclei (%) [5]: 13% and 9% | Population Healthy Nuclei (%) [5]: 79% and 82% | Population Hoechst High Intensity Objects (%) [5]: 2% and 1% | Population Membrane Permeable-Phenotype (%) [5]: 0% and 1% | Population Mitochondria Different-Phenotype (%) [5]: 15% and 20% | Population Mitotic Cells (%) [5]: 82% and 61% | Population Normal (%) [5]: 97% and 98% | Population Pyknosed Nuclei (%) [5]: 6% and 7% | Population Tubulin-Different-Phenotype (%) [5]: 12% and 9% | Total Cell Count [5]: 872 and 657 | Population Apoptotic (%) [6]: 35% and 26% | Population Fragmented Nuclei (%) [6]: 14% and 13% | Population Healthy Nuclei (%) [6]: 76% and 80% | Population Hoechst High Intensity Objects (%) [6]: 6% and 5% | Population Membrane Permeable-Phenotype (%) [6]: 0% | Population Mitochondria Different-Phenotype (%) [6]: 41% and 37% | Population Mitotic Cells (%) [6]: 64% and 73% | Population Normal (%) [6]: 93% and 94% | Population Pyknosed Nuclei (%) [6]: 8% and 6% | Population Tubulin-Different-Phenotype (%) [6]: 23% and 20% | Total Cell Count [6]: 776 and 733
